Measured values pooled from the literature.
Each line is one published result; the experiments were not run side by side.
EGFR L858R/T790M: Epidermal growth factor receptor (EGFR, Homo sapiens, UniProt P00533, L858R/T790M)
EGFR L858R: Epidermal growth factor receptor (EGFR, Homo sapiens, UniProt P00533, L858R)
EGFR: Epidermal growth factor receptor (EGFR, Homo sapiens, UniProt P00533)
EGFR T790M: Epidermal growth factor receptor (EGFR, Homo sapiens, UniProt P00533, T790M)
EGFR del752-759: Epidermal growth factor receptor (EGFR, Homo sapiens, UniProt P00533, del752-759)

target	observed	mode	technique	tested at	measurement	value	SMILES
Epidermal growth factor receptor (EGFR, Homo sapiens, UniProt P00533, G719C)	binding			1 µM	remaining binding	83%	N[C@@H]1CCN(c2nccc(-c3cnn4ncccc34)n2)C1
EGFR L858R/T790M	enzyme activity	inhibitor	ELISA	0.1 µM	inhibition	2%	C=CC(=O)Nc1cc(Nc2nc(N3CCc4sccc4C3)c3cccnc3n2)c(OC)cc1N1CCN(CCO)CC1
EGFR L858R/T790M	enzyme activity	inhibitor		1 µM	inhibition	17%	COc1cc2ncnc(Nc3ccc(Oc4ccccc4)c(C)c3C)c2cc1OC
EGFR L858R/T790M	enzyme activity	inhibitor	ELISA	0.1 µM	inhibition	25.1%	COc1cc(N(C)CCN(C)C)c(NC(=O)C=C(C)C)cc1Nc1nc(Nc2cnn(C)c2)c2sccc2n1
Epidermal growth factor receptor (EGFR, Homo sapiens, UniProt P00533, del746-750)	cell-free assay		competition with immobilised ligand	0.1 µM	remaining binding	100%	CCOC(=O)c1cc2cc(-c3cc(C(=O)NCc4ccc(C(=O)O)cc4)nn3C)ccc2[nH]1
EGFR L858R	enzyme activity	inhibitor		0.1 µM	activity vs control	112%	Cc1cc(NC(=O)c2cccc3cc(-c4cccc5[nH]nc(N)c45)ccc23)ccc1F
EGFR L858R	binding			1 µM	remaining binding	89%	CN(C)c1nccc(-c2cnc3ncccn23)n1
EGFR L858R/T790M	enzyme activity	inhibitor	ELISA	0.1 µM	inhibition	22.5%	CCC(=O)Nc1cc(Nc2nc(N3CCc4sccc4C3)c3cccnc3n2)c(OC)cc1N1CCC(N(C)C)CC1
EGFR	binding		SPR		kon	192000 M⁻¹ s⁻¹	CC(C)[C@@H]1NC(=O)[C@H](CCCNC(=N)N)NC(=O)[C@H](Cc2ccc(O)cc2)NC(=O)[C@H](C(C)C)NC(=O)[C@H](C(C)C)NC(=O)[C@H](CCCNC(=N)N)NC(=O)[C@H](CC(=O)O)NC(=O)[C@H](CC(=O)O)NC(=O)CCNC(=O)[C@H](Cc2ccc(O)cc2)NC(=O)[C@H](Cc2ccc(O)cc2)NC(=O)[C@H](Cc2ccccc2)NC(=O)[C@@H](Cc2ccc(O)cc2)NC(=O)CSC[C@@H](C(=O)NCC(N)=O)NC(=O)[C@H](C)NC1=O
Epidermal growth factor receptor (EGFR, Homo sapiens, UniProt P00533, L861Q)	cell-free assay		competition with immobilised ligand	0.1 µM	remaining binding	76%	C[C@H](c1ccnc(Nc2nc3ccc(-c4cc(N(C)C)ncn4)cc3[nH]2)c1)N1CCN(C(=O)CC(F)(F)F)CC1
Epidermal growth factor receptor (EGFR, Homo sapiens, UniProt P00533, del746-750/T790M)	enzyme activity	inhibitor		0.1 µM	inhibition	-0.8%	CC/C(=N\NC(=O)NCc1cccc(O)c1)c1ccc(O)c(C)c1O
EGFR L858R/T790M	cell-free assay		competition with immobilised ligand	1 µM	remaining binding	99%	O=C(Nc1cccnn1)N1CCC(=Cc2cccc(Oc3ccc(C(F)(F)F)cn3)c2)CC1
EGFR L858R	cell-free assay			10 µM	remaining signal	21%	Cc1ccc(NC(=O)c2ccc(C)c(C(F)(F)F)c2)cc1C#Cc1nn(C2CCC(O)CC2)c2ncnc(N)c12 (stereo not drawn)
EGFR L858R	enzyme activity	inhibitor		0.1 µM	inhibition	26%	COc1cc(-c2cc(-c3ccc(N4CCNCC4)cc3)cnc2N)cc(OC)c1OC
EGFR T790M	cell-free assay		competition with immobilised ligand	1 µM	remaining binding	85%	O=C1CCc2cc(Nc3cc(OC4CCOCC4)c([N+](=O)[O-])cc3Cl)ccc2N1
EGFR	cell-free assay			0.5 µM	remaining signal	94.4%	N#CCCc1ccc2c(c1)-c1[nH]c3ccc([N+](=O)[O-])cc3c1CC(=O)N2
EGFR del752-759	cell-free assay		competition with immobilised ligand	1 µM	remaining binding	88%	CCC(=O)N[C@@H]1CC[C@H](C(=O)N(C)c2ccc(-c3nc4ccccc4o3)cc2)C1
EGFR	cell-free assay			0.5 µM	remaining signal	91%	Cc1ccc(Nc2nccc(N(C)c3ccc4c(C)n(C)nc4c3)n2)cc1S(N)(=O)=O
EGFR	enzyme activity	inhibitor		1 µM	activity vs control	93%	CC(C)c1ccc(NC(=O)c2cccs2)c(-c2nc3ccccc3[nH]c2=O)c1
EGFR	cell-free assay			23.5 nM	remaining signal	55%	Cc1ccc(C(=O)Nc2ccc(CN3CCN(C)CC3)c(C(F)(F)F)c2)cc1C#Cc1cnc2cccnn12
EGFR del752-759	cell-free assay		competition with immobilised ligand	0.1 µM	remaining binding	94%	Cn1nc(C(=O)NCc2ccc(C(=O)O)cc2)cc1-c1ccc2[nH]ccc2c1
EGFR	binding			1 µM	remaining binding	86%	CN(CCCC(F)(F)F)c1nccc(-c2cnn3ncccc23)n1
EGFR	binding		SPR		kon	40200 M⁻¹ s⁻¹	CC(C)[C@@H]1NC(=O)[C@H](CCCNC(=N)N)NC(=O)[C@H](Cc2ccc(O)cc2)NC(=O)[C@H](C(C)C)NC(=O)[C@H](C(C)C)NC(=O)[C@H](CCCNC(=N)N)NC(=O)[C@H](CC(=O)O)NC(=O)[C@H](CC(=O)O)NC(=O)[C@H](C)NC(=O)[C@H](Cc2ccc(O)cc2)NC(=O)[C@H](Cc2ccc(O)cc2)NC(=O)[C@H](Cc2ccccc2)NC(=O)[C@@H](Cc2ccc(O)cc2)NC(=O)CSC[C@@H](C(=O)NCC(N)=O)NC(=O)CC(c2ccccc2)NC1=O (stereo partly drawn)
EGFR del752-759	binding			1 µM	remaining binding	97%	C[C@H]1CCN(c2nccc(-c3cnn4ncccc34)n2)C1
Epidermal growth factor receptor (EGFR, Homo sapiens, UniProt P00533, A750P/del747-749)	cell-free assay		competition with immobilised ligand	1 µM	remaining binding	70%	Cc1nc(C2CCN(C(=O)c3ccc(OC(F)(F)F)cc3N)CC2)c2ncc(N3CCN(C)CC3)cc2n1
EGFR	enzyme activity	inhibitor	radiometric	1 µM	remaining activity	108%	Cc1cnc(NC2CCOCC2)nc1-n1cnc(C(=O)NC(CN)c2cc(F)cc(Cl)c2)c1 (stereo not drawn)
EGFR	enzyme activity	inhibitor		1 µM	activity vs control	86%	Cc1ccc(C(=O)NCc2ccsc2)cc1C#Cc1cn(C(C)C)c2ncnc(N)c12
EGFR T790M	cell-free assay			20 µM	remaining signal	12%	Nc1ncnc2occ(-c3ccc(NC(=O)Nc4cc(C(F)(F)F)ccc4F)cc3)c12
Epidermal growth factor receptor (EGFR, Homo sapiens, UniProt P00533, del747-752/P753S)	cell-free assay		competition with immobilised ligand	1 µM	remaining binding	81%	COc1ccc2c(O[C@@H]3C[C@H]4C(=O)N[C@]5(C(=O)O)CC5/C=C\CCCCC[C@H](NC(=O)OC5CCCC5)C(=O)N4C3)cc(-c3csc(NC(=O)C(C)C)n3)nc2c1C (stereo partly drawn)
EGFR	cell-free assay			0.5 µM	remaining signal	3.84%	COc1cc(Nc2c(C#N)cnc3cc(OCCCN4CCN(C)CC4)c(OC)cc23)c(Cl)cc1Cl
